Compounds with a hit are over-represented: about 0.68% of the library has one in this group of screens.
Furin inh: inhibitors of human furin; P09958; purified furin, fluorogenic substrate cleavage; inhibition, % at 20 µM or 30 µM; 220,000 compounds, 0.061% hits; AID 463115; in the data active means inhibition above about 25%
TNAP inh hiacc: blocks human TNAP under high phosphate acceptor concentration | P05186 | purified TNAP, CDP-star luminescence, 1 M DEA | inhibition, % at 20 µM | 200,000 compounds, 0.03% hits;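 active means over 50% inhibition of tissue-nonspecific alkaline phosphatase at 20 µM in the single-dose screen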;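 further: plate controls were DMSO wells for no effect and EDTA-quenched wells as full inhibition for full effect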
Target sequence (P05186 whole entry, looked up): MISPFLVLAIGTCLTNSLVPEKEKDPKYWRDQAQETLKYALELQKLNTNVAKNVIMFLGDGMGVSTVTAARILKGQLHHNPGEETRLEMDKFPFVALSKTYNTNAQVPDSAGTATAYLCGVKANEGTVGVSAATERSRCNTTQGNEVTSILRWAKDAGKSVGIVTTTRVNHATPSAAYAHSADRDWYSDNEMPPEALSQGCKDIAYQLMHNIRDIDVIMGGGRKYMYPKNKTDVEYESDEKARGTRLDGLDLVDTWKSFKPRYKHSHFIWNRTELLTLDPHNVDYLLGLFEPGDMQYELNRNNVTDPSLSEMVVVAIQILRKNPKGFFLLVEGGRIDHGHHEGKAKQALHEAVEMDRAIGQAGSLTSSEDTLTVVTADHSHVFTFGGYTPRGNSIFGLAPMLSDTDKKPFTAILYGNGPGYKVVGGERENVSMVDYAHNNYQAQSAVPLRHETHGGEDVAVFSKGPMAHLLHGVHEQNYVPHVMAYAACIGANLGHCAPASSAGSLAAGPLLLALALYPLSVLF
Pf gamet viab: P. falciparum stage V gametocyte viability inhibition. P. falciparum stage V gametocytes, ATP luminescence, 24 h. 150,000 compounds, 0.065% hits. inhibition, % at 10.9 µM. AID 743093;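 active means inhibition above the mean plus 3 SD of compounds within the control limits, set per campaign, cut at about 38% in these data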;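 further: 0% = DMSO wells and 100% = medium only without gametocytes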
TNAP act hiacc: activators of human TNAP at high phosphate acceptor concentration | purified TNAP, CDP-star luminescence, 1 M DEA, 30 min; active compounds read high; 0 = EDTA background, 1 = DMSO-only activity | P05186 | AID 1136 | 200,000 tested, under 10 active | activation factor at 20 µM;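 active means activation factor at least 2 at 20 µM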
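Control set: EDTA negative control, DMSO positive control / Assay system: human TNAP / Quantity: TNAP 1/800 final / Evaluation: TNAP activation factor scaled between EDTA and DMSO control wells / Measured by: luminescent substrate turnover signal / Compound dosing: one dose, 20 µM / Times: 30 min enzyme reaction at room temperature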
TNAP inh noacc: blocks human TNAP activity with no phosphate acceptor present. inhibition, % at 20 µM. purified TNAP, CDP-star luminescence, 30 min. 200,000 compounds, 0.26% hits. AID 1012;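 active means tissue-nonspecific alkaline phosphatase inhibition above about 50% at 20 µM in the single-dose screen, limit read from the data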;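 further: 0% = DMSO negative control and 100% = EDTA positive control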
HMGR II inh: E. faecalis class II HMG-CoA reductase inhibition; 190,000 compounds, 0.41% hits; purified E. faecalis HMGR, NADPH absorbance 340 nm kinetic; inhibition, % at 10 µM;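 active means inhibition above a set limit, the median over all tested compounds plus 3 SD, cut at about 9.5% in these data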;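 further: enzyme runs in reverse so mevalonate oxidation gives rising NADPH absorbance; 0% = complete reaction with DMSO and 100% = background rate lacking mevalonate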
Starred values were filed as active, the others as inactive; nt = not tested or not shown.

SMILES	Furin inh	TNAP inh hiacc	Pf gamet viab	TNAP act hiacc	TNAP inh noacc	HMGR II inh
Cc1cc(C(C)(C)C)c(OC(=O)[C@@H]2OC(c3ccccc3)=C[C@H]2c2ccccc2)c(C(C)(C)C)c1	nt	nt	-3.7	nt	nt	nt
Cn1c(=O)c2c(nc(SCC(=O)N3CCc4ccccc43)n2Cc2ccc(F)cc2)n(C)c1=O	28.4*	nt	nt	nt	nt	nt
Cn1c(SCC(=O)N2CCCC2=O)nnc1-c1ccccc1F	-24.2	0.3	23.2	1	-2.0	18.9*
COC(=O)c1ccc(NC2(C#N)C(=O)Nc3ccccc32)cc1 (centres undefined)	31.4*	-1.2	22.6	1	-3.7	-2.3
COC(=O)c1ccc(N/N=C/c2cc([N+](=O)[O-])cc(OC)c2O)cc1	-1.0	23.2	nt	0.8	20.8	-0.4
CCOC(=O)/C(C#N)=C(\O)c1ccc(NC(=O)c2ccc([N+](=O)[O-])cc2)cc1	-19.4	nt	2.7	nt	nt	nt
CCCCc1nc(SCC(=O)Nc2cc(C)on2)n[nH]1	-11.5	-7.5	6.2	1.1	56.9*	-0.6
O=Cc1cn[nH]c1-c1ccccc1	-32.9	-3.4	nt	1	74.9*	2.5
N#CCC(=O)Nc1ccc(C(=O)OCC(=O)Nc2ccccc2Sc2ccccc2)cc1	-23.3	-2.3	39.9*	1	-5.6	3.5
CCOC(=O)/C=C/C(=O)OCC(=O)Nc1cccc(Br)c1	-10.1	-4.8	16.3	1	-24.8	-2.4
C[C@H](CO)N1C[C@H](C)[C@@H](CN(C)S(=O)(=O)c2ccc(F)cc2)Oc2ccc(NC(=O)Cc3ccccc3)cc2C1=O	nt	nt	18.6	nt	nt	nt
COc1ccc(N(CC2CO2)S(=O)(=O)c2ccccc2)cc1 (centres undefined)	-20.9	-7.8	nt	1.1	-9.1	0.9
COC(=O)C1=C(C)NC(C)=C(C(=O)OC)C1C1CC=CCC1 (centres undefined)	-13.8	2.1	10.5	1	-2.2	14.9*
COC(=O)c1ccc(NC(=O)CCN2CCOCC2)cc1	nt	nt	11.0	nt	nt	nt
COc1ccccc1OCCNC(=O)C(=O)c1c[nH]c2ccccc12	9.9	nt	-25.7	nt	nt	nt
COc1c(Cl)cc(C(=O)NN)cc1Cl	-27.4	0.5	nt	1	-2.7	-3.6
Cc1ccc(C)c(NCC(O)c2ccccc2)c1 (centres undefined)	-28.7	-7.4	-16.5	1.1	-10.1	0.8
Cc1[nH]n(-c2ccc([N+](=O)[O-])cc2)c(=O)c1C=NCC1CCCO1 (centres undefined)	-18.9	-5.2	-24.5	1.1	-12.1	-0.8
O=C(c1cc2cc([N+](=O)[O-])ccc2oc1=O)N1CCN(C2CCCCC2)CC1	-28.3	12.8	25.2	0.9	10.7	9.7*
CCn1c(CSc2nc3ccccc3s2)nnc1SCC(=O)c1ccc(O)c(O)c1	-17.7	11.0	nt	0.9	79.5*	0.5
CC1CCN(C(=O)COC(=O)c2n[nH]c3ccccc23)CC1	-20.0	-0.3	nt	1	58.3*	0.9
CN1C(=O)C2(OCCCO2)c2ccccc21	nt	nt	8.1	nt	nt	nt
O=C(CS(=O)(=O)Cc1ccccc1)NCc1ccco1	-36.7	-6.2	-1.4	1.1	-15.4	9.8*
CC(=O)c1cccc(CN2CCCC(CCC(=O)NCc3ccc(F)c(F)c3)C2)c1 (centres undefined)	-19.2	-0.3	10.6	1	-4.3	-8.1
O=C1c2ccccc2C(=O)C1c1ccc2ccccc2n1	-2.2	2.4	-9.9	1	0.9	14.8*
SMILES	Furin inh	TNAP inh hiacc	Pf gamet viab	TNAP act hiacc	TNAP inh noacc	HMGR II inh
COC(=O)[C@@H]1C[C@H]2CC[C@H](O)C[C@H]2N1Cc1ccccc1OS(=O)(=O)c1ccc(C)cc1	-20.0	nt	25.0	nt	nt	nt
CC1(C)CC(=O)C(C=Nc2ccc(O)c(N=CC3=C(O)CC(C)(C)CC3=O)c2)=C(O)C1	-13.8	7.7	-14.3	0.9	-12.1	1.5
COc1cc(C(c2c(C)[nH][nH]c2=O)c2c(C)[nH][nH]c2=O)cc(OC)c1OC	1.5	-1.3	4.9	1	-7.3	2.5
C[C@@H]1NC(=O)c2cc([N+](=O)[O-])cc(I)c2OCC[C@@H](C(N)=O)NC(=O)[C@H](CCC(=O)O)NC1=O	-16.7	-2.0	nt	1	-10.9	-1.2
COc1ccc(/C=N/n2c(=O)[nH]c3c([nH]c4ccc(C)cc43)c2=O)cc1CN1CCOCC1	32.2*	-5.3	nt	1.1	-7.9	-4.7
O=C(NC1CCCCCC1)C1c2ccccc2C(=O)N1Cc1cccs1 (centres undefined)	-24.7	-0.2	-20.2	1	-14.7	-2.1
C/C(=N/Nc1ccc(C(=O)O)cc1)c1ccc(O)c(O)c1O	2.5	7.5	nt	0.9	6.1	10.8*

Screening data as filed in PubChem.
